From the RNAGym collection of RNA variant scans (doi:10.1126/science.aae0568)
Fewer inactive variants are shown than the library holds.

B1: tRNA (parent)
chain: GUUCCGUUGGCGUAAUGGUAACGCGUCUCCCUCCUAAGGAGAAGACUGCGGGUUCGAGUCCCGUACGGAACG

Variants of: B1
Assay: yeast fitness relative to wild type (ratio to wild type); higher = fitter; tRNA-Arg(CCU), competitive growth, 37 C, YPD
Method in brief: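 Changes in genotype frequencies gave Darwinian fitness relative to wild type. Frequencies were read by 100-nucleotide paired-end sequencing of gene amplicons before and after pooled Saccharomyces cerevisiae strains, carrying tRNA-Arg(CCU) gene variants at the native locus, were competed in YPD at 37°C for 24 hours in six replicates. A genotype was kept only with ≥ 100 starting reads, and estimates < 0.5 were set to 0.5.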

Compared with A15U A57C A65U A69C, A15U A57U is higher in yeast fitness: no more than 0.5 for the first, 0.666 for the second.

Going from A15U A65C to A15U A65U A70C, the yeast fitness falls from 0.698 to no more than 0.5.

Going from A15U A69U to A15U A70C, the yeast fitness rises from 0.696 to 0.867.

First: A15U A70G
Second: A15U A70U
The yeast fitness of the first is lower: 0.663 for the first, 0.836 for the second.

Compared with A15U C22A, A15U C22A A43G G51C is lower in yeast fitness: 0.738 for the first, no more than 0.5 for the second.

A15U C22A A43G G51C U59C C62U G68U and A15U C22A G23A C24A C46A cannot be ordered by yeast fitness: no more than 0.5 for the first, no more than 0.5 for the second.

A15U C22A G23A C24A C46A A70G and A15U C22A G23A C24A G56C cannot be ordered by yeast fitness: no more than 0.5 for the first, no more than 0.5 for the second.

Going from A15U C22G to A15U C22G A69U, the yeast fitness falls from 0.67 to 0.608.

First: A15U C22G A70C
Second: A15U C22G C31G U32G
The yeast fitness of the first is lower: no more than 0.5 for the first, 0.626 for the second.

A15U C22G C31U A57C and A15U C22G C31U A65U A69U cannot be ordered by yeast fitness: no more than 0.5 for the first, no more than 0.5 for the second.

A15U C22G C31U C60A and A15U C22G C31U U64A G68C A70U cannot be ordered by yeast fitness: no more than 0.5 for the first, no more than 0.5 for the second.

A15U C22G G48C G63C A70C and A15U C22G G52C A65C cannot be ordered by yeast fitness: no more than 0.5 for the first, no more than 0.5 for the second.

Going from A15U C22U to A15U C22U A57U, the yeast fitness falls from 0.743 to no more than 0.5.

A15U C22U C33G G50A and A15U C22U G44C cannot be ordered by yeast fitness: no more than 0.5 for the first, no more than 0.5 for the second.

Compared with A15U C22U G44C A65G, A15U C22U G52A is higher in yeast fitness: no more than 0.5 for the first, 0.596 for the second.

Going from A15U C24A to A15U C24A C29G, the yeast fitness falls from 0.53 to no more than 0.5.

A15U C24A G25A U47C G52C and A15U C24A G25A U47C G52C C62U C66A A70C cannot be ordered by yeast fitness: no more than 0.5 for the first, no more than 0.5 for the second.

First: A15U C24G
Second: A15U C24G A42C A43C
The yeast fitness of the first is higher: 0.647 for the first, no more than 0.5 for the second.

First: A15U C24G A42C C66A
Second: A15U C24G A45G G52A U54A
The yeast fitness of the first is higher: 0.59 for the first, no more than 0.5 for the second.

Going from A15U C24G A65U to A15U C24G C30U, the yeast fitness rises from no more than 0.5 to 0.608.

A15U C24G C30U A57U A69C and A15U C24G C34U U53C C55G C62A cannot be ordered by yeast fitness: no more than 0.5 for the first, no more than 0.5 for the second.

A15U C24G C62U A69U and A15U C24G G44C G58C G68U cannot be ordered by yeast fitness: no more than 0.5 for the first, no more than 0.5 for the second.

A15U C24G G56A and A15U C24G G63A cannot be ordered by yeast fitness: no more than 0.5 for the first, no more than 0.5 for the second.

A15U C24G G68A and A15U C24G U32A G41A cannot be ordered by yeast fitness: no more than 0.5 for the first, no more than 0.5 for the second.

A15U C24G U32C A42C A43C and A15U C24G U53A U64A cannot be ordered by yeast fitness: no more than 0.5 for the first, no more than 0.5 for the second.

First: A15U C24U
Second: A15U C24U A37U
The yeast fitness of the first is higher: 0.627 for the first, no more than 0.5 for the second.

First: A15U C27A
Second: A15U C27A A43C
The yeast fitness of the first is higher: 0.593 for the first, 0.592 for the second.

Compared with A15U C27A A65C A69C, A15U C27A C49G U64A is higher in yeast fitness: 0.577 for the first, 0.639 for the second.

A15U C27A C61G and A15U C27A C61U cannot be ordered by yeast fitness: no more than 0.5 for the first, no more than 0.5 for the second.

A15U C27A C62A A69U and A15U C27A C62U A65C A69C cannot be ordered by yeast fitness: no more than 0.5 for the first, no more than 0.5 for the second.

A15U C27A G56C G63A and A15U C27A U35C U54C U64C cannot be ordered by yeast fitness: no more than 0.5 for the first, no more than 0.5 for the second.

Compared with A15U C27G U59C, A15U C27U is higher in yeast fitness: no more than 0.5 for the first, 0.699 for the second.

Compared with A15U C27U C49U, A15U C27U G39A G48A is lower in yeast fitness: 0.655 for the first, no more than 0.5 for the second.

A15U C27U G48C A69G A70U and A15U C27U U47C G68C cannot be ordered by yeast fitness: no more than 0.5 for the first, no more than 0.5 for the second.

A15U C29A C34G and A15U C29A C49G A69U cannot be ordered by yeast fitness: no more than 0.5 for the first, no more than 0.5 for the second.

First: A15U C29A G50C
Second: A15U C29G C31G C60U
The yeast fitness of the first is lower: no more than 0.5 for the first, 0.675 for the second.

Going from A15U C29G C34U C66U to A15U C29U C46U, the yeast fitness rises from no more than 0.5 to 0.667.

Going from A15U C29U C66A to A15U C30A C31U A45C C55G, the yeast fitness falls from 0.57 to no more than 0.5.

First: A15U C30G A36C C60A C61U
Second: A15U C30G C34U
The yeast fitness of the first is lower: no more than 0.5 for the first, 0.71 for the second.

Compared with A15U C30G C34U C66U A70C, A15U C30G G38A U54C is higher in yeast fitness: 0.511 for the first, 0.553 for the second.

Compared with A15U C30G G50A, A15U C30U A40G C55U is higher in yeast fitness: no more than 0.5 for the first, 0.653 for the second.

First: A15U C30U A57G
Second: A15U C30U C62U
The yeast fitness of the first is lower: no more than 0.5 for the first, 0.572 for the second.

Going from A15U C30U G52A A65U to A15U C31A, the yeast fitness rises from no more than 0.5 to 0.588.

First: A15U C31A A70G
Second: A15U C31A C49G
The yeast fitness of the first is lower: no more than 0.5 for the first, 0.576 for the second.

Going from A15U C31A C49G A65C to A15U C31A C62U, the yeast fitness rises from no more than 0.5 to 0.573.

First: A15U C31A U54C
Second: A15U C31G
The yeast fitness of the first is lower: no more than 0.5 for the first, 0.676 for the second.

A15U C31G C33G A42U and A15U C31G C33U A37C A65U G67A cannot be ordered by yeast fitness: no more than 0.5 for the first, no more than 0.5 for the second.

Going from A15U C31G C34U A40C to A15U C31G U53A C55U A57C C60G G67C, the yeast fitness rises from 0.531 to 0.546.

Going from A15U C31G U53A C55U G68U to A15U C31U, the yeast fitness rises from no more than 0.5 to 0.707.

Going from A15U C31U C46G G63A A65G A70U to A15U C31U G52A, the yeast fitness rises from no more than 0.5 to 0.576.

Going from A15U C31U U35A A36C U53A to A15U C31U U35A A36C U53A G68C, the yeast fitness falls from 0.625 to no more than 0.5.

Going from A15U C33A A37G U53C to A15U C33G, the yeast fitness falls from 0.668 to 0.551.

Compared with A15U C33G C34G A45U G51A, A15U C33G C62G is higher in yeast fitness: no more than 0.5 for the first, 0.602 for the second.

Compared with A15U C33G G50A, A15U C33G G52A A65G is lower in yeast fitness: 0.625 for the first, no more than 0.5 for the second.

A15U C33U A36G C62G A69C and A15U C33U G56A cannot be ordered by yeast fitness: no more than 0.5 for the first, no more than 0.5 for the second.

A15U C33U U64G A70C and A15U C34A A40U G52A G68A cannot be ordered by yeast fitness: no more than 0.5 for the first, no more than 0.5 for the second.

Going from A15U C34A G39C A40C G56C C61G C62G G68C to A15U C34G A37G A40C, the yeast fitness rises from 0.533 to 0.59.

A15U C34G A37G A40C C62U A65U and A15U C34G A37G A40C U64C cannot be ordered by yeast fitness: no more than 0.5 for the first, no more than 0.5 for the second.

A15U C34G C55U A69C and A15U C34U G41C A69G cannot be ordered by yeast fitness: no more than 0.5 for the first, no more than 0.5 for the second.

Going from A15U C46A to A15U C46A U53A A69G, the yeast fitness falls from 0.719 to no more than 0.5.

Going from A15U C46G to A15U C46G A70U, the yeast fitness falls from 0.825 to 0.56.

First: A15U C46U
Second: A15U C46U A65U G68C
The yeast fitness of the first is higher: 0.978 for the first, no more than 0.5 for the second.

Going from A15U C46U U54C to A15U C49G, the yeast fitness falls from 0.684 to 0.671.

Going from A15U C49U G56A C61G to A15U C55A, the yeast fitness rises from no more than 0.5 to 0.503.

Going from A15U C55G to A15U C55G U64C A65C, the yeast fitness falls from 0.604 to no more than 0.5.

First: A15U C55U
Second: A15U C60A
The yeast fitness of the first is higher: 0.672 for the first, 0.512 for the second.

First: A15U C60G A65U
Second: A15U C61A
The yeast fitness of the first is lower: no more than 0.5 for the first, 0.571 for the second.

Going from A15U C61G to A15U C61U, the yeast fitness rises from 0.582 to 0.673.

Compared with A15U C62G, A15U C66G is higher in yeast fitness: 0.646 for the first, 0.671 for the second.

First: A15U C66U A70U
Second: A15U G17A
The yeast fitness of the first is lower: 0.604 for the first, 0.707 for the second.

A15U G17C A37U and A15U G17C A45U C49G cannot be ordered by yeast fitness: no more than 0.5 for the first, no more than 0.5 for the second.

A15U G18A A37G G50A and A15U G18A A40C A43C C46G A69C cannot be ordered by yeast fitness: no more than 0.5 for the first, no more than 0.5 for the second.

A15U G18A A57U and A15U G18A C27G G56C G68C cannot be ordered by yeast fitness: no more than 0.5 for the first, no more than 0.5 for the second.

Going from A15U G18A C27U U35C G41A C49U U53A to A15U G18A U35C G58A, the yeast fitness falls from 0.603 to no more than 0.5.

Compared with A15U G18C A36G A37C G50A, A15U G18C C29G is higher in yeast fitness: no more than 0.5 for the first, 0.571 for the second.

Going from A15U G18C C29G U64A A69C to A15U G18C C55U A69C, the yeast fitness falls from 0.598 to no more than 0.5.

First: A15U G23A A40C A57G C61U A65C
Second: A15U G23A G68C
The yeast fitness of the first is higher: 0.629 for the first, no more than 0.5 for the second.

A15U G23C A37G and A15U G23C A40U G63C cannot be ordered by yeast fitness: no more than 0.5 for the first, no more than 0.5 for the second.

A15U G23C A45U C62A and A15U G23C A45U G52A cannot be ordered by yeast fitness: no more than 0.5 for the first, no more than 0.5 for the second.

First: A15U G23C C29U G50A
Second: A15U G23C C33A C66U G68C
The yeast fitness of the first is higher: 0.616 for the first, no more than 0.5 for the second.

A15U G23C C33A G63C G68U and A15U G23C C33A G67C cannot be ordered by yeast fitness: no more than 0.5 for the first, no more than 0.5 for the second.

A15U G23C C34G C55G and A15U G23C G41A C49A cannot be ordered by yeast fitness: no more than 0.5 for the first, no more than 0.5 for the second.

Compared with A15U G23C U28G U32C A36U G38A C55A, A15U G23U C24G is lower in yeast fitness: 0.689 for the first, no more than 0.5 for the second.

In the case of A15U G25A A36U, the yeast fitness is reported as 0.586.
